Measured values as given in paper PMC6581564 (Biomacromolecules, 2019).

Experiments:
[1] = tested on: P. aeruginosa strain PAO1; experiment: Colistin efficacy; format: cell-based, Pseudomonas aeruginosa; conditions: colistin 8 or 16 μg/mL, 24 h
[2] = cited from earlier work
MUC5AC = MUC5AC (Sus scrofa, UniProt A0A8W4FM62); experiment: Equilibrium dialysis; format: binding, pig; conditions: mucin 0.5% w/v; for Mucin binding rank within the NIH Clinical Collection (NCC) set (ΔG): in PBS, 41 NCC molecules, 200 nM
MUC5AC, sequence (A0A8W4FM62 1-4915): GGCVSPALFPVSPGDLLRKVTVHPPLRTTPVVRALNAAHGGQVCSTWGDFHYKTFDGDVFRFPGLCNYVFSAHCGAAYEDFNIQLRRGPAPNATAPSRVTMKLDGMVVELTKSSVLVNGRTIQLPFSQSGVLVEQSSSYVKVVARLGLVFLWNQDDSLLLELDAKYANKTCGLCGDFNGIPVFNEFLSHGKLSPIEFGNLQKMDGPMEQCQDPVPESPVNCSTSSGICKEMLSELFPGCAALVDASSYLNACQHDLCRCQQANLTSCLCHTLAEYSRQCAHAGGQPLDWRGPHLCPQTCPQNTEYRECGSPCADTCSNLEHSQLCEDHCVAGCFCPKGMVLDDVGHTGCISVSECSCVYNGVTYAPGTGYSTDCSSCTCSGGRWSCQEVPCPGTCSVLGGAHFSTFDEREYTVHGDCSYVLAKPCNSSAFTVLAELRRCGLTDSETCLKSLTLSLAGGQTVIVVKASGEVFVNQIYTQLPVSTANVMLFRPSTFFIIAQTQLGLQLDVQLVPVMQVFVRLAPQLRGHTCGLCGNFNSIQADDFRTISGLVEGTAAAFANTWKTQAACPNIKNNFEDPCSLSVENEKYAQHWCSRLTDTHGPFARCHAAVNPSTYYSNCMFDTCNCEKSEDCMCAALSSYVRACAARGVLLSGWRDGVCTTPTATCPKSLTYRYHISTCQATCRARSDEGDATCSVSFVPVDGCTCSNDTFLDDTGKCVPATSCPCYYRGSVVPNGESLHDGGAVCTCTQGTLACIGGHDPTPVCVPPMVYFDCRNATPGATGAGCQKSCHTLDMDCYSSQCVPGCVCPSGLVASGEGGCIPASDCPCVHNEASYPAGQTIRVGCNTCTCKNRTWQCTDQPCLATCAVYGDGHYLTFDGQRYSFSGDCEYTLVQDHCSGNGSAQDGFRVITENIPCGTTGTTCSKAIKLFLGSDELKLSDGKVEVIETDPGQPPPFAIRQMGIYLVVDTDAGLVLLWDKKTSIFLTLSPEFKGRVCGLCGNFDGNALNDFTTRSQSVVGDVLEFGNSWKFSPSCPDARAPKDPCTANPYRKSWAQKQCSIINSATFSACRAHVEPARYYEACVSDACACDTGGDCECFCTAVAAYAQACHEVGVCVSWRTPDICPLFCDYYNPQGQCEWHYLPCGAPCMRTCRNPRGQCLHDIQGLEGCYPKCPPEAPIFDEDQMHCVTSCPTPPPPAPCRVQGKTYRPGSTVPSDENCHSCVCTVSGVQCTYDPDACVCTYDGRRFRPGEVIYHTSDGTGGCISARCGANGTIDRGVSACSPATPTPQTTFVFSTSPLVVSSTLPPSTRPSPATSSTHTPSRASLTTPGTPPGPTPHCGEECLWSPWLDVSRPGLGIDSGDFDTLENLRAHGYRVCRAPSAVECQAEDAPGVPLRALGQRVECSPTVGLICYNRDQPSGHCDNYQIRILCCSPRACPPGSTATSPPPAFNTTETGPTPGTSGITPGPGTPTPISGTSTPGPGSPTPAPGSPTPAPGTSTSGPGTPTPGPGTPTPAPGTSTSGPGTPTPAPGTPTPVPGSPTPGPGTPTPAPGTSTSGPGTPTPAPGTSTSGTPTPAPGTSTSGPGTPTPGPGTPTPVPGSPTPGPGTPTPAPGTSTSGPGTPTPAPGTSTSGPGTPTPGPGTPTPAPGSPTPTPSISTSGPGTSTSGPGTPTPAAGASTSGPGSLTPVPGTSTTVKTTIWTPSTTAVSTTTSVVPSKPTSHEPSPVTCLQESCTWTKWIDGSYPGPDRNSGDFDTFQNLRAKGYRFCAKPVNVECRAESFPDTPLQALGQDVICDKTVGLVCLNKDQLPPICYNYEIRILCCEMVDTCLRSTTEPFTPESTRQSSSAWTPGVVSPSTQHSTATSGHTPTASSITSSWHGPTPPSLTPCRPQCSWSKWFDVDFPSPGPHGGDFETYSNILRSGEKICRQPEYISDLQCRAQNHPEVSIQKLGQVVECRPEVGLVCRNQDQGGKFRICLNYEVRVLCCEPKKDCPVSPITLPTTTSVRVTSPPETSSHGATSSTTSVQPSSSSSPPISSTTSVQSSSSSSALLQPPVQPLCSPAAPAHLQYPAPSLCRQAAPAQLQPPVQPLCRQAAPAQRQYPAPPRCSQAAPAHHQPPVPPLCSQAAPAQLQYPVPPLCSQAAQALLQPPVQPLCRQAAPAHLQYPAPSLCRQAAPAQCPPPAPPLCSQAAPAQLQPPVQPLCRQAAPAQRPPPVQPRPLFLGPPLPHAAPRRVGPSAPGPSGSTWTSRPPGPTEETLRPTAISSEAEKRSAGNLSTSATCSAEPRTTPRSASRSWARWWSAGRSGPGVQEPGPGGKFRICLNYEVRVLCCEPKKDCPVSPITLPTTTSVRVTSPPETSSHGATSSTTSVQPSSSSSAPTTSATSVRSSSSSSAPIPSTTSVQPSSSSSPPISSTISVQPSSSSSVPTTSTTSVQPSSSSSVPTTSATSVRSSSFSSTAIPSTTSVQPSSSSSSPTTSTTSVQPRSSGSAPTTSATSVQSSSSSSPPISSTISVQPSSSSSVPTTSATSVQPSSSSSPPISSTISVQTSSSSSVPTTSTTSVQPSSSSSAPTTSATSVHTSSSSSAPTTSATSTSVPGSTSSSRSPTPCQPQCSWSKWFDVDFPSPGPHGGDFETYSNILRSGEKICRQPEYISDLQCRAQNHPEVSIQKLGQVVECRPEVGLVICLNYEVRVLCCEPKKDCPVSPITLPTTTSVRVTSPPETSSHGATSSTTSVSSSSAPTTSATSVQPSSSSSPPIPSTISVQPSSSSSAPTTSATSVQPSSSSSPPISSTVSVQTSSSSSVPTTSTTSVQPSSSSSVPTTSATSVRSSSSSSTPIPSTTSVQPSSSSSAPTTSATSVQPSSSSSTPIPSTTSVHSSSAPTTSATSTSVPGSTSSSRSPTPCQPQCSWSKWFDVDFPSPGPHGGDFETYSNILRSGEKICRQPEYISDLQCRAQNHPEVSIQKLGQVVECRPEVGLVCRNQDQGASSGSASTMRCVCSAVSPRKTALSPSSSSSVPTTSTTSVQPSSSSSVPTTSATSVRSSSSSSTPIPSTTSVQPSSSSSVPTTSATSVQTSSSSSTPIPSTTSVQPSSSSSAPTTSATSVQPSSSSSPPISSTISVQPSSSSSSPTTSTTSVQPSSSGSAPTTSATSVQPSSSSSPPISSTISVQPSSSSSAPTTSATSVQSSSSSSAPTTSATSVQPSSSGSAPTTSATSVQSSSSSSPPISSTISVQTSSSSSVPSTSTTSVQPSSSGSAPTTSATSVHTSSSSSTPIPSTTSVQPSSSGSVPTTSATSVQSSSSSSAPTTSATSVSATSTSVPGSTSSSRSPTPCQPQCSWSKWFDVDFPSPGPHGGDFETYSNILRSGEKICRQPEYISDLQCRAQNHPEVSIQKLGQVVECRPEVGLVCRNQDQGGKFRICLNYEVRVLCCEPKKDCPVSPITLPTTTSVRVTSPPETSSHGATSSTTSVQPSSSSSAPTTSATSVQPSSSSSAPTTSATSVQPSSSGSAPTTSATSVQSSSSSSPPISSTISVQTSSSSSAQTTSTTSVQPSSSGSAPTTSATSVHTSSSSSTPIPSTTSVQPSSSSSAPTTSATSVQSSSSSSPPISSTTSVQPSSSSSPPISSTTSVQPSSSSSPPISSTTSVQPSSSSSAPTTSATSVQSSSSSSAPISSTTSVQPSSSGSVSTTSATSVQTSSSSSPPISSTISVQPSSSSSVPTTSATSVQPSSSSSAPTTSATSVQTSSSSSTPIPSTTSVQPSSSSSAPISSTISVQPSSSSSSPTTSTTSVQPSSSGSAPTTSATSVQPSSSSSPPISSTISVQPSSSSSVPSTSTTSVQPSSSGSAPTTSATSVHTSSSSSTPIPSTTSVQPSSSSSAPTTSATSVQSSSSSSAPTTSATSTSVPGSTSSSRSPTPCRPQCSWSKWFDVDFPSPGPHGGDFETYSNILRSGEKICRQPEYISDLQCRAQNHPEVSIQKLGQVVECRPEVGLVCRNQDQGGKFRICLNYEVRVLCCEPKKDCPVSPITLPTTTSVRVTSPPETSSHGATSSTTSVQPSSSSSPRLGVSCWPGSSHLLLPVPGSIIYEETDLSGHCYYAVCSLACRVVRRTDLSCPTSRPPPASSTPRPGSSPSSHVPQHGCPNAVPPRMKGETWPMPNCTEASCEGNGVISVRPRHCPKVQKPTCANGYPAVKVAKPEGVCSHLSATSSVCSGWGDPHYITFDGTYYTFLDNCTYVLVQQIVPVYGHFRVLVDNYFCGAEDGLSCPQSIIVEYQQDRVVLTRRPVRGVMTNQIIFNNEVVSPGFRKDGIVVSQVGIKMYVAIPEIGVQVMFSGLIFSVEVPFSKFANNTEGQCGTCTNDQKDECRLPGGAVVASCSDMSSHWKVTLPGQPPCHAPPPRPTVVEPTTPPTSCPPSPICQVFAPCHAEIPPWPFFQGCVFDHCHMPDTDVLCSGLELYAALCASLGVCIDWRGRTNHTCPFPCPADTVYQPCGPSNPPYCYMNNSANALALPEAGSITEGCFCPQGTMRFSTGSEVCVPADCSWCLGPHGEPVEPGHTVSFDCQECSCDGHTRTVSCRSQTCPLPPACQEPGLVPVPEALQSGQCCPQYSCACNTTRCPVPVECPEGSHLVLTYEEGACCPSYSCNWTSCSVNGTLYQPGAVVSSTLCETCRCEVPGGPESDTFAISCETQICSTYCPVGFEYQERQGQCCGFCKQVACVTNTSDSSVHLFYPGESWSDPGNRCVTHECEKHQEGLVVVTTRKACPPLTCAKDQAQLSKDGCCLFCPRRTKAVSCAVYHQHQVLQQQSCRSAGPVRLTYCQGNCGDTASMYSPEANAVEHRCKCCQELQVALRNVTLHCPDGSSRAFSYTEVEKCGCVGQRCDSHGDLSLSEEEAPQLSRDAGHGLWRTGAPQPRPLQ

[3] = tested on: P. aeruginosa strain PAO1; experiment: Colistin MIC by modified broth microdilution assay; format: cell-based, Pseudomonas aeruginosa; conditions: in MHB, 37 °C, 24 hours, visual inspection
Method in brief: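 PAO1 grown overnight in Mueller-Hinton II broth (MHB) at 37 °C, then diluted into fresh MHB to about 3×10⁴ CFU/mL. Test compound stock in water was serially diluted 2-fold in MHB and mixed 1:10 with the inoculum (final 1 mg/mL to 0.4 μg/mL). Plates incubated 24 h at 37 °C. MIC taken as the lowest concentration with no visible growth.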

Question: For colistin, which “Effect of methylcellulose on colistin activity (surviving PAO1 cells, CFU)” value ([1]; MC 0.5% w/v in MHB) is on record?
Answer: negligible effect

Question: What about the “Effect of mucin on colistin activity (surviving PAO1 cells, CFU)” value ([1]; mucin 0.5% w/v in MHB) of the same compound?
Answer: inhibited the effect of colistin to a substantial degree

Question: And the Molecular charge [2]?
Answer: +5

Question: What about the “Binding to mucin (ΔG; negative ΔG implies binding)” value (MUC5AC; colistin 10 μM, 4 h, 37 °C) of the same compound?
Answer: bound to mucin

Question: And the MIC [3]?
Answer: 8 µg/mL

Question: For CNCCCC12CCC(c3ccccc31)c1ccccc12 [maprotiline], which “Mucin binding rank within the NIH Clinical Collection (NCC) set (ΔG)” value (MUC5AC) is on record?
Answer: four strongest mucin binders

Question: With COc1cccc2c1C(=O)c1c(O)c3c(c(O)c1C2=O)C[C@@](O)(C(=O)CO)C[C@@H]3O[C@H]1C[C@H](N)[C@H](O)[C@H](C)O1 [doxorubicin] as the compound, how does the “Mucin binding rank within the NIH Clinical Collection (NCC) set (ΔG)” value (MUC5AC) read?
Answer: four strongest mucin binders

Question: Which Molecular charge [2] does the source give for NC[C@H]1O[C@H](O[C@H]2[C@H](O)[C@@H](O[C@H]3O[C@H](CO)[C@@H](O)[C@H](N)[C@H]3O)[C@H](N)C[C@@H]2N)[C@H](N)C[C@@H]1O [tobramycin] here?
Answer: +5

Question: Which “Mucin binding rank within the NIH Clinical Collection (NCC) set (ΔG)” value (MUC5AC) does the source give for O=c1c(-c2ccccc2)c1-c1ccccc1 [diphencyprone] here?
Answer: four strongest mucin binders

Question: Which “Mucin binding rank within the NIH Clinical Collection (NCC) set (ΔG)” value (MUC5AC) does the source give for Nc1nc(Cl)nc2c1ncn2[C@H]1C[C@H](O)[C@@H](CO)O1 [cladribine] here?
Answer: four strongest mucin binders
